Calls of active or inactive are those of the source. The rule behind the calls is not given here.
Key:
[1] = target: T1, Hepatocyte growth factor receptor (Homo sapiens, UniProt P08581); test: Inhibition of c-MET (unknown origin) using poly (Glu, Tyr)4:1 as substrate in presence of ATP measured after 30 mins by HTRF assay
MKN-45 = test: Cytotoxicity against human MKN-45 cells assessed as inhibition of cell proliferation measured after 72 hrs by MTT assay; type: functional, cell-based; settings: MKN-45, 72 h
MDA-MB-231 = test: Cytotoxicity against human MDA-MB-231 cells assessed as inhibition of cell proliferation measured after 72 hrs by MTT assay; type: functional, cell-based; settings: MDA-MB-231, 72 h
A549 [2] = test: Induction of apoptosis in human A549 cells assessed as early apoptosis at 1 uM measured after 12 hrs by Annexin V-FITC/ Propidium iodide stain based flow cytometry assay relative to control; type: functional
Method in brief: (§1)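 Cells double-stained with FITC-annexin V and propidium iodide, then flow cytometry gave the percentages of early and late apoptotic cells.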

A549 [3] = test: Induction of apoptosis in human A549 cells assessed as late apoptosis at 1 uM measured after 12 hrs by Annexin V-FITC/ Propidium iodide stain based flow cytometry assay relative to control; type: functional; method in brief: as §1
A549 [4] = test: Induction of apoptosis in human A549 cells assessed as late apoptosis measured after 12 hrs by Annexin V-FITC/ Propidium iodide stain based flow cytometry assay; type: functional, cell-based; settings: dose 0.25-1 µM; method in brief: as §1
A549 [5] = test: Induction of cell cycle arrest in human A549 cells assessed as increased accumulation of cells at G2/M phase measured after 24 hrs by Propidium iodide stain based Flow cytometry assay; type: functional; settings: dose 0.25-1 µM
Method in brief: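 A549 cells exposed to vehicle or 0.25, 0.5 or 1.0 µM compound. DNA content measured by propidium iodide staining with RNase and flow cytometry, and the G2/M fraction was scored.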

[6] = Toxicity in Balb/c mouse assessed as survival rate at 100 mg/kg, ip measured after 15 days; type: organism-based; settings: in vivo, time 15 day
Method in brief: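 Acute toxicity: 8-week-old male BALB/c mice, randomized in groups of n = 10, given a single intraperitoneal injection on day zero (vehicle only, 100, 200, 300 or 400 mg/kg). A further untreated group served as normal control. Survival on day 15 was reported as a percentage.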

[7] = Toxicity in Balb/c mouse assessed as allergic reaction at 100 to 200 mg/kg, ip measured after 15 days; type: organism-based; settings: in vivo, 360 h, dose 100-200 mg/kg, time 15 day
Method in brief: (§2)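 Acute toxicity in 8-week-old male BALB/c mice, randomized into groups of n = 10. Single intraperitoneal dose on day 0 of vehicle or 100, 200, 300 or 400 mg/kg, plus an untreated control group. Mice watched for 15 days for deaths, abnormalities, anaphylactic or allergic reactions and body weight loss.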

[8] = Toxicity in Balb/c mouse assessed as body weight at 100 to 200 mg/kg, ip measured after 15 days; type: organism-based; settings: in vivo, 360 h, dose 100-200 mg/kg, time 15 day; method in brief: as §2
FHC = test: Cytotoxicity against human FHC cells assessed as inhibtion of cell proliferation measured after 72 hrs by MTT assay
[9] = Half life in Balb/c mouse at 2 mg/kg, iv measured after 24 hrs by LC/MS/MS analysis; type: ADME, organism-based; settings: in vivo
Method in brief: (§3)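 BALB/c mice dosed once orally at 8 mg/kg or intravenously at 2 mg/kg. Plasma concentration followed over time, and Cmax, Tmax, AUC0-∞, elimination half-life, clearance and oral bioavailability were derived from it.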

[10] = Cmax in Balb/c mouse at 2 mg/kg, iv measured after 24 hrs by LC/MS/MS analysis; type: ADME, organism-based; design: route intravenous, dose 2 mg/kg, time 24 hrs; settings: in vivo; method in brief: as §3
[11] = Cmax in Balb/c mouse at 8 mg/kg, po measured after 24 hrs by LC/MS/MS analysis; type: ADME, organism-based; design: route oral, time 24 hrs, dose 8 mg/kg; settings: in vivo; method in brief: as §3
[12] = Tmax in Balb/c mouse at 8 mg/kg, po measured after 24 hrs by LC/MS/MS analysis; type: ADME, organism-based; settings: in vivo; method in brief: as §3
[13] = target: Mast/stem cell growth factor receptor Kit (Homo sapiens, UniProt P10721); test: Inhibition of c-Kit (unknown origin) using poly (Glu, Tyr)4:1 as substrate in presence of ATP measured after 30 mins by HTRF assay
Chain of Mast/stem cell growth factor receptor Kit (P10721 whole entry): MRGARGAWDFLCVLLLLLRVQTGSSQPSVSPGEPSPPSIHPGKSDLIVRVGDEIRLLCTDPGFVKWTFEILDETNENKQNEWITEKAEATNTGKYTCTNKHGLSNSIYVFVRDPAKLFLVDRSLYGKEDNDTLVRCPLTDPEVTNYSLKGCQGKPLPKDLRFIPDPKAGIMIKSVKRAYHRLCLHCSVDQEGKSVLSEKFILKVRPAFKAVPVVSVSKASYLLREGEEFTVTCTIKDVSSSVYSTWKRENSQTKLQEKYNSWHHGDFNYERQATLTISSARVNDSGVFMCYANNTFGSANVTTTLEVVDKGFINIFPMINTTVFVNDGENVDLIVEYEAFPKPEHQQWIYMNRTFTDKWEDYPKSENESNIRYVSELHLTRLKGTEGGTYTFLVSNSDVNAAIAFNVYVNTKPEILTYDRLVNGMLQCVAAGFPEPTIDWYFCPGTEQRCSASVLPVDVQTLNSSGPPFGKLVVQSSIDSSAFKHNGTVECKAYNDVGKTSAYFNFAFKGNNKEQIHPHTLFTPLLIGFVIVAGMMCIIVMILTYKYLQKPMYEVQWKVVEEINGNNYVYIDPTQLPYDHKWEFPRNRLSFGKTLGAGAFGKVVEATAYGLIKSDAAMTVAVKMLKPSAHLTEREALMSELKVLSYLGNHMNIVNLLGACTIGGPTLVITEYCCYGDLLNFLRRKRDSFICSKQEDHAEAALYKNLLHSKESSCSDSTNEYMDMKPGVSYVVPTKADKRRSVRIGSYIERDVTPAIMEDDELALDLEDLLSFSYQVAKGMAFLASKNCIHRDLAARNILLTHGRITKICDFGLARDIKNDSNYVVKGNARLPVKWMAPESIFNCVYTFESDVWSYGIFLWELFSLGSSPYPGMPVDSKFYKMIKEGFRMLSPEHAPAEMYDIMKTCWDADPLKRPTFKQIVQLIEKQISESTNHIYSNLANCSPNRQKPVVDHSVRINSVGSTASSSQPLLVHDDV
Method in brief: (§4)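 Kinase inhibition measured by homogeneous time-resolved fluorescence (HTRF) across a panel of Ron, ALK and other tyrosine kinases, with IC50 as the read-out.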

[14] = target: Platelet-derived growth factor receptor beta (Homo sapiens, UniProt P09619); test: Inhibition of PDGFR beta (unknown origin) using poly (Glu, Tyr)4:1 as substrate in presence of ATP measured after 30 mins by HTRF assay; method in brief: as §4
Chain of Platelet-derived growth factor receptor beta (P09619 whole entry): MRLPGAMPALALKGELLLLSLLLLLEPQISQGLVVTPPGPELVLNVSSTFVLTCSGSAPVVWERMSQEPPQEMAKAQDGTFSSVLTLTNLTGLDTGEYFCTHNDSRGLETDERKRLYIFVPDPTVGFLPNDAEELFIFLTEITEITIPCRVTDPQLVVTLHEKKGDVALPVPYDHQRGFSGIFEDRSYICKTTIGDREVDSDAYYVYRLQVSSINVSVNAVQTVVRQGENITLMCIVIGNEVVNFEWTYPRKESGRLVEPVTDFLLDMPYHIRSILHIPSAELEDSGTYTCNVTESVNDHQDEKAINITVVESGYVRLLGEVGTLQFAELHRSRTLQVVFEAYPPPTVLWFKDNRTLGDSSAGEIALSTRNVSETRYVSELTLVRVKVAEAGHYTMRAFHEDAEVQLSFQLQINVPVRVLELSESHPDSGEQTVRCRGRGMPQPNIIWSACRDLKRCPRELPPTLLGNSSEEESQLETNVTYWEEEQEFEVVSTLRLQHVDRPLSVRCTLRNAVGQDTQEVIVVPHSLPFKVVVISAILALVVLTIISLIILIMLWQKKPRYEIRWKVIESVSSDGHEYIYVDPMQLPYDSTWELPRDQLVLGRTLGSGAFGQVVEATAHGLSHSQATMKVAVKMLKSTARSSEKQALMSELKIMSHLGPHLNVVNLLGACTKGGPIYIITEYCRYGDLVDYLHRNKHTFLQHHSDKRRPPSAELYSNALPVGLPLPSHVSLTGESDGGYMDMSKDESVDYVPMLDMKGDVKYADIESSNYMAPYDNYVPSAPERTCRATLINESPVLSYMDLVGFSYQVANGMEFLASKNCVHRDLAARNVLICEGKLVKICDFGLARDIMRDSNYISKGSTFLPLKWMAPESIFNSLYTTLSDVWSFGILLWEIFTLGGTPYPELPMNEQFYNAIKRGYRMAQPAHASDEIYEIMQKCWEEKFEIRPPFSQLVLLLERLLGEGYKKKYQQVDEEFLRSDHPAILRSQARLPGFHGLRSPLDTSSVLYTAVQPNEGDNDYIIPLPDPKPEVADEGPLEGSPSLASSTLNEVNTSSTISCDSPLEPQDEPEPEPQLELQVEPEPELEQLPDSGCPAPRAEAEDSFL

[15] = target: Vascular endothelial growth factor receptor 2 (Homo sapiens, UniProt P35968); test: Inhibition of VEGFR 2 (unknown origin) using poly (Glu, Tyr)4:1 as substrate in presence of ATP measured after 30 mins by HTRF assay
Chain of Vascular endothelial growth factor receptor 2 (P35968 whole entry): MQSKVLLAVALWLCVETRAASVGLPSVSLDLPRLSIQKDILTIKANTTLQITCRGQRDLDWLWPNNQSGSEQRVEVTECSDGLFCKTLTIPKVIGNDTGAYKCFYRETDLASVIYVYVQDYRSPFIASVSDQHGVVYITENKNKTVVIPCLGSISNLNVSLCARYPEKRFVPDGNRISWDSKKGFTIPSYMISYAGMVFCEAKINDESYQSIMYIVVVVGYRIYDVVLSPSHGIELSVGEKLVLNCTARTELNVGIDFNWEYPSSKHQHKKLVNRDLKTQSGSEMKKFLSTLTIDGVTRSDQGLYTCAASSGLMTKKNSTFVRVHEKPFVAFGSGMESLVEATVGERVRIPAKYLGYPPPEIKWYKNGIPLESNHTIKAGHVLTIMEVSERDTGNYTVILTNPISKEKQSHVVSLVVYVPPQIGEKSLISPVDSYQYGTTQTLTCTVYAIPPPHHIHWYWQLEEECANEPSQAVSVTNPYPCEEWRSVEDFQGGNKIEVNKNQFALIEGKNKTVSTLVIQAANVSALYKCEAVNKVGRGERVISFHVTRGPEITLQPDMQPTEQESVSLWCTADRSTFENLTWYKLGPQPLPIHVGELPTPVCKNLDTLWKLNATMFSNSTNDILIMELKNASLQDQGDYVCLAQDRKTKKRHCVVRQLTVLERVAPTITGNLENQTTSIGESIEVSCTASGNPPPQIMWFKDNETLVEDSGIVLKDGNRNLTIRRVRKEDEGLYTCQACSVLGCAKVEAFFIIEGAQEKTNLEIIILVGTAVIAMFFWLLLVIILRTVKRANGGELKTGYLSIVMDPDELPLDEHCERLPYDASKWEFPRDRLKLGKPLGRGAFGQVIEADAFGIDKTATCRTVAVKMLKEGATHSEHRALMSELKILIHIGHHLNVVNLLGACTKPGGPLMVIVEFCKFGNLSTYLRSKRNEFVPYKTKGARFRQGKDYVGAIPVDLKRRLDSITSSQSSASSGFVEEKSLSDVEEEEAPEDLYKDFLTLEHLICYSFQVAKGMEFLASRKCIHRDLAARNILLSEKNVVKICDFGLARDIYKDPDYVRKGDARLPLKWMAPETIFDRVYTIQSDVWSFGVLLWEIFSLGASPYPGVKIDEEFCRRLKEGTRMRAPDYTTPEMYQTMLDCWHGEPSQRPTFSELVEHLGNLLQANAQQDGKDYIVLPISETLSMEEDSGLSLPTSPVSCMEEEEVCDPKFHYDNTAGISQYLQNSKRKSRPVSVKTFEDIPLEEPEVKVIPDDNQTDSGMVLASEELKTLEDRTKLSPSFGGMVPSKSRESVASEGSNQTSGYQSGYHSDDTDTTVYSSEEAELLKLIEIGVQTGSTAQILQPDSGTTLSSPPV

[16] = target: Vascular endothelial growth factor receptor 3 (Homo sapiens, UniProt P35916); test: Inhibition of FLT-4 (unknown origin) using poly (Glu, Tyr)4:1 as substrate in presence of ATP measured after 30 mins by HTRF assay; method in brief: as §4
HUVEC = test: cells; settings: Homo sapiens, 72 h
[17] = target: T1, Hepatocyte growth factor receptor; test: Inhibition of human c-MET phosphorylation in human A549 cells measured after 1 hr by western blot analysis; settings: dose 2-8 µmol/L

T1 sequence (P08581 whole entry): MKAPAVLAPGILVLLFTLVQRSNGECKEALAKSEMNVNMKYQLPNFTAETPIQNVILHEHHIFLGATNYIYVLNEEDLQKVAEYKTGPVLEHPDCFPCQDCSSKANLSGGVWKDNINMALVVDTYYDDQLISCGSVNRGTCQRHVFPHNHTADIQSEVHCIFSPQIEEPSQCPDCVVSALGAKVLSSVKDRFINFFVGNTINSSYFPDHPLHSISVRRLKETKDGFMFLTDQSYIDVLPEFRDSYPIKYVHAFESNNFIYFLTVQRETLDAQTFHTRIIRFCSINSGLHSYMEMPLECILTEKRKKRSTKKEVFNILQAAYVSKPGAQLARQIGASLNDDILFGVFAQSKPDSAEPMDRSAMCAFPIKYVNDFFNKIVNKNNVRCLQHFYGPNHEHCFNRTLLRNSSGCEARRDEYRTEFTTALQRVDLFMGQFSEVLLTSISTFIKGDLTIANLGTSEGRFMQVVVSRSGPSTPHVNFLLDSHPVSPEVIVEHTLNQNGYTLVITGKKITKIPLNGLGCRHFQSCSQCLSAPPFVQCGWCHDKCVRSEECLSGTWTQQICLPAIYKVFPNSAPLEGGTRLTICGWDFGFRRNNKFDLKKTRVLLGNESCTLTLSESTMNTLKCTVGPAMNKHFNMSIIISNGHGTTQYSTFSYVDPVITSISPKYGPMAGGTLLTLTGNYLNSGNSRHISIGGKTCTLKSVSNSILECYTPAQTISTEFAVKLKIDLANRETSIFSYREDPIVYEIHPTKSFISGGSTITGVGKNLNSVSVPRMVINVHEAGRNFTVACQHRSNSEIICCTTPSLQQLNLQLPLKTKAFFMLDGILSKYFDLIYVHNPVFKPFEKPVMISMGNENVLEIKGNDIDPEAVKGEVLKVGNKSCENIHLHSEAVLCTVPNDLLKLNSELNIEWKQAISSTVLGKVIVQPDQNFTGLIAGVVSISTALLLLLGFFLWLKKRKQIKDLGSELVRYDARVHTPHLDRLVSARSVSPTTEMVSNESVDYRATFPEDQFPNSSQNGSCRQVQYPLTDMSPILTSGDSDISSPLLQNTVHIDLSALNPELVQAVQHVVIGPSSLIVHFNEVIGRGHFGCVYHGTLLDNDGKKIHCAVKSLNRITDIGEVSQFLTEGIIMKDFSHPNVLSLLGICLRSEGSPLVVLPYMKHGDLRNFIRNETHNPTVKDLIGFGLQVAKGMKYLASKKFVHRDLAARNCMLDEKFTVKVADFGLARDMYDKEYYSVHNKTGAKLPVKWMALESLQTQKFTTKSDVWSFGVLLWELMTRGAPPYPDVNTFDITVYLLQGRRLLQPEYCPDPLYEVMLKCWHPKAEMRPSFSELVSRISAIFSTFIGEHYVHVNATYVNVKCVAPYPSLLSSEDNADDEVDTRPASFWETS

`COCC/C(=N\S(=O)(=O)Cc1ccc(Cl)cc1)Nc1ccc(Oc2ccnc3cc(OCCCN4CCOCC4)c(OC)cc23)c(F)c1` showed an IC50 [1] of 2.89 nM, an IC50 (MKN-45) of 480 nM and an IC50 (MDA-MB-231) of 720 nM. For the same molecule, the Activity (A549 [2]) was 15.69%, the Activity (A549 [3]) was 30.99% and the Activity (A549 [4]) was “Dose-dependent effect”. For the same molecule, the Activity (A549 [5]) was “Dose-dependent effect”, the survival at 360 h [6] was 100% and the Activity [7] was “Non-Toxic”. For the same molecule, the Activity [8] was “Non-Toxic”, the IC50 (FHC) was 6120 nM and the half-life [9] was 1.8 h. It also gave a Cmax [10] of 676 ng/mL, a Cmax [11] of 1230 ng/mL and a Tmax [12] of 2.5 h. The IC50 [13] was 4.26 nM, the IC50 [14] was 565 nM and the IC50 [15] was 673 nM. The IC50 [16] was 358 nM, the IC50 (HUVEC) was 1350 nM and the inhibition [17] was “Active”.

— ChEMBL document CHEMBL4765349, “Design, synthesis and biological evaluation of novel N-sulfonylamidine-based derivatives as c-Met inhibitors via Cu-catalyzed three-component reaction” (Eur J Med Chem, 2020)
